Assay results: ChEMBL document CHEMBL1773050, “Identification of inhibitors that block vaccinia virus infection by targeting the DNA synthesis processivity factor D4” (J Med Chem, 2011)
Converted amounts (≈) assume the structure as drawn.

Tests used:
[1] = target: Uracil-DNA glycosylase (Vaccinia virus (strain Western Reserve) (VACV) (Vaccinia virus (strainWR)), UniProt P04303); assay: Inhibition of Vaccinia virus WR strain processivity factor D4 interaction with A20 protein assessed as inhibition of E9 DNA polymerase-mediated DIG-dUTP incorporation into DNA strand by rapid plate assay; parameters: species or system Orthopoxvirus vaccinia
How it was run: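 Annealed biotinylated primer/100-bp template was coated on streptavidin plates. Compounds were 2-fold serial dilutions in DMSO. After 37 °C for 30 min, DIG-ELISA was read at 405 nm and normalised to DMSO and EDTA controls. Triplicates were used across at least three experiments.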

[2] = Selectivity index, CC50 for African green monkey BSC-1 cells to EC50 for Vaccinia virus; type: toxicity, cell-based; details: read-out: Ratio CC50/EC50
[3] = system: BSC-1; assay: (§1) Cytotoxicity against african green monkey BSC1 cells infected with Vaccinia virus assessed as lactate dehydrogenase release after 20 hrs by microplate reader; type: cell-based; details: chlorocebus aethiops, bsc-1, 20 h
How it was run: (§2)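 BSC-1 cells, seeded at 1 × 10^4 cells/well for 24 h, then received inhibitors at 2-fold serial dilutions in fresh medium with 1% DMSO for 20 h. LDH release into the medium was read at 492 nm after 30 min with reaction mixture in the dark. 2% Triton X-100 gave maximal release and 1% DMSO served as baseline. Triplicates were used, with three independent repeats, giving CC50.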

[4] = target: Uracil-DNA glycosylase (Vaccinia virus (strain Western Reserve) (VACV) (Vaccinia virus (strainWR))) (UniProt P04303); assay: Binding affinity at Vaccinia virus WR strain D4 assessed as melting temperature at 50 uM by thermofluor method
How it was run: (§3)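 Native D4 at 4 μM, His-tag removed and dialysed into buffer, was tested with or without 50 μM compound (final, 1% DMSO). Buffer was 25 mM Tris pH 7.2, 0.15 M NaCl, 5 mM ZnCl2, with Sypro Orange. Fluorescence was read from 25 to 80 °C at 1 °C/min. Tm is the unfolding midpoint, and ΔTm is Tm minus the DMSO mock. At least three independent experiments were run.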

[5] = system: Vaccinia virus; assay: Antiviral activity against Vaccinia virus infected in BSC-1 cells by plaque reduction assay; type: functional, organism-based; details: Orthopoxvirus vaccinia
[6] = target: Uracil-DNA glycosylase (Vaccinia virus (strain Western Reserve) (VACV) (Vaccinia virus (strainWR))) (UniProt P04303); assay: Binding affinity at Vaccinia virus WR strain D4 assessed as change in unfolding transition temperature at 50 uM by thermofluor method; how it was run: as §3
[7] = Solubility of the compound in phosphate buffer by chemiluminescence of total nitrogen contents; type: physicochemical
[8] = as §1; type: cell-based, BSC-1; details: chlorocebus aethiops, BSC-1 cells infected with Vaccinia virus; how it was run: as §2

Compound	IC50 [1] [µM]	selectivity ratio [2]	CC50 [3] [µM]	Tm [4] [°C]	EC50 [5] [µM]	ΔTm [6] [°C]	solubility ([7]; buffer) [µg/mL]	solubility ([7]; phosphate buffer, read-out: solubility) [µg/mL]	CC50 at 20 h [8] [µM]
CN(C)c1ccc(NC(=O)CSc2nc(-c3ccco3)cc(C(F)(F)F)n2)cc1	140	4	57.2	35.1	> 200	-1.7	–	–	–
Oc1ccc(NCc2ccccc2OCc2ccccc2)cc1	5.1	25	175	53.3	7.1	14.9	1.1 (≈ 3.6 µM)	–	–
Oc1ccc(Cl)cc1Sc1cc(Cl)ccc1O [FENTICLOR]	38.5	–	–	–	18.7	–	–	–	–
CCOc1ccccc1C(=O)Nc1ccc2nc3c(c(Nc4ccc(OC)c(OC)c4)c2c1)CCCC3	106	11	73.7	36.3	> 200	-2.1	–	–	–
COC(=O)CC1Oc2ccc(C)cc2-n2cc(-c3ccc(F)cc3)nc21 (stereo unspecified)	> 200	0.4	84.1	32.2	> 200	-6.6	–	–	–
COc1ccc(NCc2nc3ccccc3n2CCOc2ccc(C)cc2)cc1	> 200	22	121	35.2	5.5	-3.2	–	–	–
COc1ccc(OCCn2c(NC(=O)c3ccc(OC)cc3)nc3ccccc32)cc1	169	0.5	23.2	34.3	47.9	-4.1	–	–	–
COc1cc(-c2nc(-c3ccccc3)c(-c3ccc(Br)cc3)[nH]2)cc(OC)c1O	91.2	3	57.2	43	16.7	4.6	1.4 (≈ 3.1 µM)	–	–
COc1ccc(Nc2c(-c3cc(Br)ccc3O)nc3ncccn23)cc1OC	200	3	> 200	38.3	67.6	-0.1	–	–	–
O=S(=O)(c1ccc(C2=CSC(Nc3ccc(F)cc3)N2CCCCCCO)cc1)N1CCCC1 (stereo unspecified)	> 200	63	> 200	35.1	3.2	-3.3	–	–	–
C=C(Cn1cc(C(=O)c2ccc(CC)cc2)c(=O)c2ccccc21)Nc1ccc(OC)c(OC)c1	> 200	0.3	52.9	35.4	> 200	-3.2	–	–	–
Fc1ccc(Nc2c(-c3ccccn3)nc3ccc(Cl)cn23)cc1	> 200	53	> 200	34.7	3.8	-3.7	–	–	–
OC1COc2ccc(-c3cc(-c4ccc(F)cc4)c4c(n3)-c3cc(Cl)ccc3OC4)cc2N1 (stereo unspecified)	> 200	3	> 200	34.9	74.6	-3.5	–	–	–
O=C1c2ccccc2-c2onc3c2C1C(NC1CCCCC1)C=C3NCCO (stereo unspecified)	34.1	–	–	–	–	–	–	1.4 (≈ 3.69 µM)	127
CCOC(=O)c1cnc2c(ccc3ccccc32)c1Nc1ccc(N(C)C)cc1	139	–	> 200	36.3	–	-1.5	–	–	–
Cc1cc2n(n1)C(c1cc(C(C)(C)C)c(O)cc1O)Nc1ccccc1-2 (stereo unspecified)	138	4	92.8	44.3	21.5	4.9	19.1 (≈ 54.7 µM)	–	–
COc1cc(NC(=O)c2cccc3c2C(=O)N(C2CCCCC2)C3)cc(OC)c1OC	> 200	–	> 200	33.2	> 200	-4.9	–	–	–
COc1ccc(N2CCN(Cc3nc4c(c(=O)[nH]c(=O)n4C)n3Cc3ccc(Cl)cc3)CC2)cc1	> 200	0.4	92.8	35.9	> 200	-2.5	–	–	–
Cn1c(=O)n(C)c2cc(NS(=O)(=O)c3ccc(C(C)(C)C)cc3)c(NCc3ccccc3)cc21	132	> 10	> 200	48.4	18.8	10	0.9 (≈ 1.88 µM)	–	–
COc1ccc(Nc2cc(C(=O)NCCCN3CCN(c4ccccc4F)CC3)c3ccccc3n2)c(OC)c1	> 200	8	> 200	34.8	25.8	-3.6	–	–	–
Cc1ccnc(NC(c2ccccc2F)c2ccc3cccnc3c2O)c1 (stereo unspecified)	157	69	> 200	36.4	2.9	-2	–	–	–
COc1ccc(/C=C/c2nc(-c3ccccc3O)n(-c3ccccc3)n2)cc1OC	> 200	0.5	107	34.7	> 200	-3.7	–	–	–
CCOc1ccc2c(c1)C1CC=CC1[C@H](c1ccccc1Cl)N2 (stereo partly specified)	221	9	> 200	35.2	22.4	-5	–	–	–
COc1ccc(C)cc1N(CC(=O)N1CCC(C)CC1)S(=O)(=O)c1ccc(C)cc1	175	–	> 200	33.6	–	-4.8	–	–	–
COc1cc(-c2nc3ccc(Cl)cn3c2Nc2ccc3c(c2)OCCO3)ccc1O	> 200	18	> 200	36.9	10.8	-1.5	–	–	–
Cc1ccc2oc(-c3ccc(Cl)cc3)c(O)c(=O)c2c1	195	–	> 200	36.4	–	-2	–	–	–
Cc1ccccc1Nc1c(-c2ccc(Br)cc2O)nc2sccn12	> 200	9	142	36.5	> 200	-1.9	–	–	–
COc1ccc(Nc2nc(Nc3ccc(OC)cc3OC)nc(N3CCOCC3)n2)c(OC)c1	> 200	–	170	35	–	-3.4	–	–	–
